Data as given in ChEMBL document CHEMBL1132764, “Solution-phase combinatorial synthesis and evaluation of piperazine-2,5-dione derivatives” (2000).
Values after ≈ are worked out from the molar mass of the structure shown.

Each compound was assayed on Artemia salina (assay: (§1) Compound was tested for brine shrimp (Artemia salina) toxicity measured as the lowest value at which severe inhibition of nauplii movement was observed). Conditions: not given.
Assay type: functional
Outline: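 Artemia salina eggs held 24 h in artificial seawater; about 20 nauplii per well in 980 µL brine. Compound added as 1-100 µg in 20 µL DMSO, top concentration 100 µg/mL, each concentration in quadruplicate. Incubated 24 h at 26 °C. Larvae scored against DMSO controls (control deaths <10%). Assay conditions validated with caffeine.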

SMILES	lowest concentration causing severe inhibition of nauplii movement [µg/mL]
CC/C=c1\[nH]c(=O)/c(=C/CCCCC)[nH]c1=O	100
O=c1[nH]/c(=C\c2ccc([N+](=O)[O-])cc2)c(=O)[nH]/c1=C\c1ccc([N+](=O)[O-])cc1	>100
COc1cc(OC)c(/C=c2\[nH]c(=O)/c(=C/c3cccs3)[nH]c2=O)c(OC)c1	>100
C/C=C/C=c1\[nH]c(=O)/c(=C/CCCCC)[nH]c1=O	100
O=c1[nH]/c(=C\c2ccc(Cl)cc2)c(=O)[nH]/c1=C\c1ccccc1	>100
COc1cc(OC)c(/C=c2\[nH]c(=O)/c(=C/c3ccccn3)[nH]c2=O)c(OC)c1	>100
O=c1[nH]/c(=C\c2ccccc2[N+](=O)[O-])c(=O)[nH]/c1=C\c1ccccc1	>100
O=c1[nH]/c(=C\c2c[nH]c3ccccc23)c(=O)[nH]/c1=C\c1cccs1	>100
COc1ccc(/C=c2\[nH]c(=O)/c(=C/c3cccs3)[nH]c2=O)cc1OC	>100
C/C=C/C=c1\[nH]c(=O)/c(=C/C=C/C)[nH]c1=O	>100
CCCCC/C=c1\[nH]c(=O)/c(=C/C(C)C)[nH]c1=O	>100
O=c1[nH]/c(=C\c2ccccc2[N+](=O)[O-])c(=O)[nH]/c1=C\c1ccc([N+](=O)[O-])cc1	>100
O=c1[nH]/c(=C\c2ccc([N+](=O)[O-])cc2)c(=O)[nH]/c1=C\c1ccc(Cl)cc1	>100
O=c1[nH]/c(=C\c2ccccc2)c(=O)[nH]/c1=C\c1ccccc1	>100
COc1ccc(/C=c2\[nH]c(=O)/c(=C/c3ccc(Cl)cc3)[nH]c2=O)cc1	>100
C/C=c1\[nH]c(=O)/c(=C/CC)[nH]c1=O	>100
COc1cc(/C=c2\[nH]c(=O)/c(=C/c3ccccn3)[nH]c2=O)cc(OC)c1OC	100
CC/C=c1\[nH]c(=O)/c(=C/CC)[nH]c1=O	>100
COc1ccc(/C=c2\[nH]c(=O)/c(=C/c3ccc(OC)cc3)[nH]c2=O)cc1	>100
CC/C=c1\[nH]c(=O)c(=CC=Cc2ccccc2)[nH]c1=O	>100

SMILES	lowest concentration causing severe inhibition of nauplii movement [µg/mL]
O=c1[nH]/c(=C\c2ccccc2[N+](=O)[O-])c(=O)[nH]/c1=C\c1ccc(Cl)cc1	>100
COc1cc(OC)c(/C=c2\[nH]c(=O)/c(=C/c3c[nH]c4ccccc34)[nH]c2=O)c(OC)c1	>100
C/C=c1\[nH]c(=O)/c(=C/CCCCC)[nH]c1=O	>100
COc1cc(/C=c2\[nH]c(=O)/c(=C/c3ccc(OC)c(OC)c3)[nH]c2=O)cc(OC)c1	>100
COc1ccc(/C=c2\[nH]c(=O)/c(=C/c3ccc([N+](=O)[O-])cc3)[nH]c2=O)cc1	>100
O=c1[nH]/c(=C\c2c[nH]c3ccccc23)c(=O)[nH]/c1=C\c1ccccn1	>100
COc1cc(/C=c2\[nH]c(=O)/c(=C/c3c[nH]c4ccccc34)[nH]c2=O)cc(OC)c1OC	100
O=c1[nH]/c(=C\c2ccccn2)c(=O)[nH]/c1=C\c1ccccn1	100
O=c1[nH]/c(=C\c2c[nH]c3ccccc23)c(=O)[nH]/c1=C\c1c[nH]c2ccccc12	>100
COc1ccc(/C=c2\[nH]c(=O)/c(=C/c3ccc(OC)c(OC)c3)[nH]c2=O)cc1OC	>100
C/C=c1\[nH]c(=O)/c(=C/C)[nH]c1=O	100
COc1cc(/C=c2\[nH]c(=O)/c(=C/c3cc(OC)c(OC)c(OC)c3)[nH]c2=O)cc(OC)c1OC	>100
COc1cc(/C=c2\[nH]c(=O)/c(=C/c3c(OC)cc(OC)cc3OC)[nH]c2=O)cc(OC)c1	100
O=c1[nH]/c(=C\c2ccc(Cl)cc2)c(=O)[nH]/c1=C\c1ccc(Cl)cc1	>100
COc1ccc(/C=c2\[nH]c(=O)/c(=C/c3cc(OC)c(OC)c(OC)c3)[nH]c2=O)cc1OC	100
C/C=c1\[nH]c(=O)/c(=C/C=C/C)[nH]c1=O	>100
COc1cc(/C=c2\[nH]c(=O)/c(=C/c3cccs3)[nH]c2=O)cc(OC)c1OC	>100
C/C=c1\[nH]c(=O)c(=CC=Cc2ccccc2)[nH]c1=O	>100
O=c1[nH]/c(=C\c2cccs2)c(=O)[nH]/c1=C\c1ccccn1	100
COc1cc(/C=c2\[nH]c(=O)/c(=C/c3cc(OC)cc(OC)c3)[nH]c2=O)cc(OC)c1	>100

SMILES	lowest concentration causing severe inhibition of nauplii movement [µg/mL]
C/C=C/C=c1\[nH]c(=O)/c(=C/CC)[nH]c1=O	>100
O=c1[nH]/c(=C\c2ccc([N+](=O)[O-])cc2)c(=O)[nH]/c1=C\c1ccccc1	>100
COc1cc(OC)c(/C=c2\[nH]c(=O)/c(=C/c3c(OC)cc(OC)cc3OC)[nH]c2=O)c(OC)c1	100
O=c1[nH]/c(=C\c2ccc(O)cc2)c(=O)[nH]/c1=C\c1ccccc1	>100
COc1ccc(/C=c2\[nH]c(=O)/c(=C/c3c[nH]c4ccccc34)[nH]c2=O)cc1OC	>100
C/C=C/C=c1\[nH]c(=O)/c(=C/C(C)C)[nH]c1=O	>100
COc1cc(/C=c2\[nH]c(=O)/c(=C/c3c[nH]c4ccccc34)[nH]c2=O)cc(OC)c1	>100
COc1cc(OC)c(/C=c2\[nH]c(=O)/c(=C/c3ccc(OC)c(OC)c3)[nH]c2=O)c(OC)c1	>100
COc1ccc(/C=c2\[nH]c(=O)/c(=C/c3ccccc3)[nH]c2=O)cc1	>100
CCCCC/C=c1\[nH]c(=O)/c(=C/CCCCC)[nH]c1=O	100
CC/C=c1\[nH]c(=O)/c(=C/C(C)C)[nH]c1=O	>100
CC(C)/C=c1\[nH]c(=O)c(=CC=Cc2ccccc2)[nH]c1=O	>100
O=c1[nH]/c(=C\c2ccccc2[N+](=O)[O-])c(=O)[nH]/c1=C\c1ccccc1[N+](=O)[O-]	>100
COc1cc(OC)c(/C=c2\[nH]c(=O)/c(=C/c3cc(OC)c(OC)c(OC)c3)[nH]c2=O)c(OC)c1	>100
O=c1[nH]/c(=C\c2cccs2)c(=O)[nH]/c1=C\c1cccs1	>100
COc1ccc(/C=c2\[nH]c(=O)/c(=C/c3ccccc3[N+](=O)[O-])[nH]c2=O)cc1	>100
COc1cc(/C=c2\[nH]c(=O)/c(=C/c3cc(OC)c(OC)c(OC)c3)[nH]c2=O)cc(OC)c1	100
CC(C)/C=c1\[nH]c(=O)/c(=C/C(C)C)[nH]c1=O	>100

What follows are compounds tested on Artemia salina (assay: as §1). Conditions: read-out: LD50 (the source's name).
Assay type: functional
Outline: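 Artemia salina eggs held 24 h in artificial seawater; about 20 nauplii per well in 980 µL brine. Compound added at 1-100 µg in 20 µL DMSO, top level 100 µg/mL (solubility limit), each concentration in quadruplicate. Incubated 24 h at 26 °C. Nauplii movement inhibition and survival scored against DMSO controls, with control deaths <10%.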

SMILES	LC50 [µg/mL]
COc1cc(/C=c2\[nH]c(=O)/c(=C/c3ccccn3)[nH]c2=O)cc(OC)c1	36 (≈ 102 µM)
COc1cc(/C=c2\[nH]c(=O)/c(=C/c3cccs3)[nH]c2=O)cc(OC)c1	18 (≈ 50.5 µM)
COc1ccc(/C=c2\[nH]c(=O)/c(=C/c3ccccn3)[nH]c2=O)cc1OC	60 (≈ 171 µM)
